How the values were obtained:
[1] = test system: Radical scavenging activity; assay: Antioxidant activity assessed as DPPH radical scavenging activity after 30 mins; format: functional
Procedure, shortened: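 10 µL DMSO sample dilutions (DMSO alone as control) added to 190 µL of 1.5 × 10^-4 M ethanolic DPPH radical. Incubated 30 min at 25 °C, then A517 read at steady state. % scavenged = (1 − Atest/Acontrol) × 100. EC50 is the concentration scavenging 50% of the DPPH radical.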

[2] = Antioxidant activity assessed as ABTS radical scavenging activity after 7 mins

SMILES: COc1ccc(O)c(C(C)(C)C)c1.COc1ccc(O)cc1C(C)(C)C [BUTYLATED HYDROXYANISOLE]
- EC50 [1]: 97.1 µM
- EC50 [2]: 11.7 µM

SMILES: C/C=C/c1cc2c(c(=O)o1)-c1c(O)c(O)c(OC)c(C=O)c1CO2 [CYATHUSAL A]
- EC50 [1]: 41.6 µM
- EC50 [2]: 7.86 µM

SMILES: C/C=C/c1cc2c(c(=O)o1)-c1c(O)c(O)c(OC)c(C=O)c1C(O)O2 (configuration not stated) [CYATHUSAL B]
- EC50 [1]: 46 µM
- EC50 [2]: 11.1 µM

SMILES: C/C=C/c1cc2c(c(=O)o1)-c1c(O)c(O)c(OC)c(C=O)c1C(OC(C)C)O2 (configuration not stated) [CYATHUSAL C]
- EC50 [1]: 26.6 µM
- EC50 [2]: 9.1 µM

SMILES: C/C=C/c1cc2c(c(=O)o1)-c1c(O)c(O)c(OC)c(C=O)c1C(OC)O2 (configuration not stated) [PULVINATAL]
- EC50 [1]: 28.6 µM
- EC50 [2]: 8.36 µM

SMILES: Cc1c(C)c2c(c(C)c1O)CCC(C)(C(=O)O)O2 (configuration not stated) [TROLOX]
- EC50 [1]: 37.6 µM
- EC50 [2]: 14.5 µM

— ChEMBL document CHEMBL1143704, “Cyathusals A, B, and C, antioxidants from the fermented mushroom Cyathus stercoreus” (J Nat Prod, 2007)
